The target in data set [1] is T1, ATP-dependent Clp protease proteolytic subunit (Staphylococcus aureus (strain NCTC 8325)) (UniProt Q2G036).
T1 sequence (whole entry): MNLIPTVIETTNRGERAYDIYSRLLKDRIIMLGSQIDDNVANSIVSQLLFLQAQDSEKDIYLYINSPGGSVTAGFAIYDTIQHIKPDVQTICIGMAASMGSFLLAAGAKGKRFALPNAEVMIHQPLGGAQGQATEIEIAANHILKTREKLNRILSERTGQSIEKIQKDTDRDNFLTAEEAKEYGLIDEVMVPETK
Kind of data set: Inhibition of recombinant Staphylococcus aureus NCTC 8325 peptidase activity of clpP expressed in Escherichia coli BL21 at 200 to 800 uM after 10 mins using SLY-AMC as substrate by fluorescence assay. The method in brief: (§1)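 Recombinant S. aureus ClpP (Strep-tag purified from E. coli BL21), 2 µg, preincubated 10 min at room temperature with lactone or DMSO in 50 mM MES, 100 mM KCl, pH 7.0. SLY-AMC added at 0.2 mM final, 2% DMSO final. Fluorescence read at ex 340/em 450 nm. At least triplicates; EC50 from curve fitting.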

The subject of data set [2] is Staphylococcus aureus. In words: Antivirulence activity against Staphylococcus aureus NCTC 8325 in sheep RBC assessed as inhibition of hemolysis in blood agar plate at 100 uM by measuring hemolysin level after overnight incubation by serial dilution agar plate assay.
Data set [3] concerns Staphylococcus aureus. Kind of data set: Antivirulence activity against Staphylococcus aureus NCTC 8325-4 in sheep RBC assessed as inhibition of hemolysis in blood agar plate by measuring hemolysin level after overnight incubation by serial dilution agar plate assay. It counts as functional, organism-based. The method in brief: (§2)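 S. aureus NCTC 8325 inoculated onto 5.5 mm card discs on 5% sheep blood agar plates, together with serial dilutions of β-lactone in DMSO, and incubated overnight at 37 °C. Hemolysis zones were measured and normalized to the DMSO control. Compound stocks were kept in DMSO at -20 °C.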

Data set [4] deals with NIH3T3. Kind of data set: Cytotoxicity against mouse NIH/3T3 cells assessed as cell viability up to 1 mM after 24 hrs by MTT assay. The format is cell-based. Particulars: nih3t3, 24 h. An outline of the steps: (§3)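 NIH3T3 cells in DMEM (4 mM glutamine) + 10% FCS, plated at 1.5×10^3/well and cultured 24 h to 30-40% confluence. Lactones diluted 1:100 from DMSO stocks into fresh medium; cells exposed 24 h. MTT (5 mg/ml stock) added for 2 h, cells lysed in DMSO, OD at 570 nm with 630 nm background subtraction.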
In general terms: Tetrazolium dyes change colour on reduction, which living cells bring about.

Data set [5] deals with T2, ATP-dependent Clp protease proteolytic subunit (Staphylococcus aureus (strain NCTC 8325), UniProt Q2G036).
T2 sequence (Q2G036 whole entry): T1 sequence (whole entry)
In words: Inhibition of recombinant Staphylococcus aureus NCTC 8325 peptidase activity of clpP expressed in Escherichia coli BL21 after 10 mins using SLY-AMC as substrate by fluorescence assay. An outline of the steps: as §1

Data set [6] deals with Staphylococcus aureus. Kind of data set: Growth inhibition of Staphylococcus aureus NCTC 8325 at 1 mM after 9 hrs. It counts as functional, organism-based. An outline of the steps:
(§4)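 Overnight cultures diluted 1:100 in LB (P. aeruginosa, E. coli) or BHB (S. aureus, S. epidermidis, E. faecalis). 100 µL treated with 1 µL of 100 mM lactone stock or DMSO control. Shaken in 96-well plates for 9 h at 37 °C, then OD600 read. Triplicates.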

Data set [7] in a line: Cytotoxicity against mouse NIH/3T3 cells assessed as cell viability at 200 to 1000 uM after 24 hrs by MTT assay. The format is cell-based, NIH3T3. To be noted: read-out: Activity. The method in brief:
as §3

Another data set relates to Pseudomonas aeruginosa. In words: Growth inhibition of Pseudomonas aeruginosa PAO1 at 1 mM after 9 hrs. It counts as functional, organism-based. The method in brief:
as §4

The subject of another data set is Escherichia coli. In words: Growth inhibition of Escherichia coli K-12 at 1 mM after 9 hrs. The format is functional, organism-based. The method in brief:
as §4

In data set [8] the target is T1, ATP-dependent Clp protease proteolytic subunit (Staphylococcus aureus (strain NCTC 8325)). Kind of data set: Displacement of U1P from clpP in live Staphylococcus aureus NCTC 8325 cells after 1 hr using rhodamine-azide by SDS PAGE fluorescence analysis.
The test system of the next data set is HaCaT. Kind of data set: Cytotoxicity against human HaCaT cells assessed as cell viability after 24 hrs by MTT assay. It counts as cell-based. The method in brief: (§5)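 MTT read-out after 24 h exposure. NIH3T3 grown in DMEM (4 mM glutamine) + 10% FCS and plated at 1.5×10^3/well; HaCat grown in calcium-free DMEM (2 mM glutamine) + 10% dialyzed FCS and plated at 4.5×10^3/well. Cells cultured 24 h to 30-40% confluence. Lactones diluted 1:100 from DMSO stocks into fresh medium. MTT added for 2 h, formazan dissolved in DMSO, OD 570 nm minus 630 nm.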

Data set [9] relates to Staphylococcus aureus. Kind of data set: Antivirulence activity against Staphylococcus aureus NCTC 8325-4 in sheep RBC assessed as inhibition of hemolysis in liquid medium by measuring hemolysin level after overnight incubation by spent culture supernatant assay.
Data set [10] has as its system Staphylococcus aureus. In words: Antivirulence activity against Staphylococcus aureus NCTC 8325-4 in sheep RBC assessed as inhibition of hemolysis in agar plate by measuring hemolysin level after overnight incubation by serial dilution agar plate assay. The format is functional, organism-based. The method in brief:
as §2

A further data set concerns Enterococcus faecalis. Kind of data set: Growth inhibition of Enterococcus faecalis OG1RF at 1 mM after 9 hrs. It counts as functional. The method in brief:
as §4

The test system of data set [11] is Staphylococcus epidermidis. Kind of data set: Growth inhibition of Staphylococcus epidermidis RP62A at 1 mM after 9 hrs. It counts as functional. The method in brief: as §4
Data set [12] addresses T1, ATP-dependent Clp protease proteolytic subunit (Staphylococcus aureus (strain NCTC 8325)). Kind of data set: Inhibition of recombinant Staphylococcus aureus NCTC 8325 peptidase activity of clpP expressed in Escherichia coli BL21 at 10 to 40 uM after 10 mins using SLY-AMC as substrate by fluorescence assay. An outline of the steps: as §1
The subject of data set [13] is Staphylococcus aureus. Kind of data set: Antivirulence activity against Staphylococcus aureus NCTC 8325-4 in sheep RBC assessed as inhibition of hemolysis in liquid medium by measuring hemolysin level at 100 uM after overnight incubation by spent culture supernatant assay relative to control.
The subject of data set [14] is NIH3T3. Kind of data set: Cytotoxicity against mouse NIH/3T3 cells assessed as cell viability after 24 hrs by MTT assay. It counts as cell-based. To be noted: NIH3T3, 24 h. An outline of the steps:
as §5

The source made the active and inactive calls. The calls are words filed in the database; no cut-off is given here.

As a reminder, the inhibition is the share of the control response that was lost under treatment. As to `C=CCCCCCCC[C@H]1C(=O)O[C@@H]1CCCCCCCCCCCNC(=O)OC(C)(C)C` (racemic), the inhibition entry in [1] is “inactive”. Moreover, the outcome in the data set with Staphylococcus aureus [2] and with Staphylococcus aureus [3] was inactive.
For the compound `C=CCCCCCCCC[C@H]1OC(=O)[C@@H]1CCCCCCCCCNC(=O)OC(C)(C)C` (racemic), the inhibition entry in data set [1] was “inactive”. In addition, the result in the data set on Staphylococcus aureus [2] and with Staphylococcus aureus [3] was inactive.
With `C=CCCCCCCC[C@H]1C(=O)O[C@@H]1CCc1ccccc1` (racemic), the Activity result in the data set on NIH3T3 [4] is on record as “Non-toxic”. For the same compound, the EC50 turned out to be 3.4 µM in data set [5], 91 µM in the data set on HaCaT and 11 µM in the data set with Staphylococcus aureus [9]. Moreover, the “growth inhibition (GI)” value (in the data set with Staphylococcus aureus [6]; with Pseudomonas aeruginosa; in the data set on Escherichia coli; in the data set with Enterococcus faecalis; in data set [11]) was “inactive” throughout. For the same compound, in data set [7], the viability at 24 h, up to 1000 µM came out at 80%. The result in [8] was Active. The ED50 in the data set on Staphylococcus aureus [10] is on record as 7 nmol. The inhibition in [12] worked out at 30%.
For `CCCCCCCCCCCC[C@H]1C(=O)O[C@@H]1CCc1ccccc1` (racemic), the inhibition result in data set [1] was “inactive”. Moreover, the result in the data set with Staphylococcus aureus [2] and with Staphylococcus aureus [3] was inactive.
Take `C=CCCCCCCC[C@H]1C(=O)O[C@@H]1CCCCCNC(=O)c1ccc(N(C)C)cc1` (racemic): the EC50 in [5] worked out at 5.4 µM. For the same compound, the result in data set [8] was Active. In addition, the outcome with Staphylococcus aureus [3] was inactive. The inhibition at 100 µM in the data set with Staphylococcus aureus [13] came to 20%. Besides, the inhibition in data set [12] is 70%.
On to `C=CCCCCCCC[C@H]1C(=O)O[C@@H]1CCc1cccnc1` (racemic), for which the EC50 was determined as 4.5 µM in data set [5], 50 µM with NIH3T3 [14], 75 µM in the data set with HaCaT and 43 µM in the data set with Staphylococcus aureus [9]. In addition, in [8], the outcome was Active. Also, in the data set on Staphylococcus aureus [10], the ED50 was 15 nmol.
